Measurements from ChEMBL document CHEMBL1156988, “Synthesis and antibacterial studies of binaphthyl-based tripeptoids. Part 1” (2010).
Converted amounts (≈) assume the structure as drawn.

How the values were obtained:
Enterococcus faecium [1] = assay: Antibacterial activity against vancomycin-resistant Enterococcus faecium 987 after overnight incubation
Staphylococcus aureus [2] = assay: Antibacterial activity against Staphylococcus aureus 6538P after overnight incubation; format: functional
Procedure, shortened: (§1)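 Strains were grown in Luria Broth. Overnight stationary-phase cultures were diluted 1:1000 into fresh medium with twofold compound dilutions, highest typically 128 µg/ml, in 96-well plates. Incubated overnight at 37 °C. MIC recorded as the […].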

Enterococcus faecium [3] = assay: Antibacterial activity against vancomycin-resistant Enterococcus faecium 243 after overnight incubation
Enterococcus faecium [4] = assay: Antibacterial activity against vancomycin-resistant Enterococcus faecium 820 after overnight incubation
Enterococcus faecium [5] = assay: Antibacterial activity against vancomycin-resistant Enterococcus faecium 449 after overnight incubation
[6] = test system: Staphylococcus epidermidis; assay: Antibacterial activity against Staphylococcus epidermidis ATCC 700562 after overnight incubation; format: functional
Staphylococcus aureus [7] = assay: Antibacterial activity against vancomycin intermediate Staphylococcus aureus after overnight incubation; format: functional
Procedure, shortened: as §1

[8] = Enterococcus faecium, 987, read-out: MIC
[9] = Staphylococcus aureus, 6538P, read-out: MIC
[10] = Enterococcus faecium, 243, read-out: MIC
[11] = Enterococcus faecium, 820, read-out: MIC
[12] = Enterococcus faecium, 449, read-out: MIC

Row | Compound | MIC (Enterococcus faecium [1]; [8]) [µg/mL] | MIC (Staphylococcus aureus [2]; [9]) [µg/mL] | MIC (Enterococcus faecium [3]; [10]) [µg/mL] | MIC (Enterococcus faecium [4]; [11]) [µg/mL] | MIC (Enterococcus faecium [5]; [12]) [µg/mL] | MIC [6] [µg/mL] | MIC (Staphylococcus aureus [7]; read-out: MIC) [µg/mL] | MIC (Enterococcus faecium [1]) [µg/mL] | MIC (Staphylococcus aureus [2]) [µg/mL] | MIC (Enterococcus faecium [3]) [µg/mL] | MIC (Enterococcus faecium [4]) [µg/mL] | MIC (Enterococcus faecium [5]) [µg/mL] | MIC (Staphylococcus aureus [7]) [µg/mL]
1 | CC(C)CCOc1ccc2ccccc2c1-c1c(OCC(=O)N[C@H](CCCCN)C(=O)N[C@H](CCNC(=N)N)C(=O)N[C@@H](CC(C)C)C(=O)OCc2ccccc2)ccc2ccccc12.Cl.Cl | 52.1 | 2.6 | 52.1 | 27.8 | 31.3 |  |  |  |  |  |  |  | 
2 | CC(C)CCOc1ccc2ccccc2c1-c1c(OCC(=O)N[C@H](CCCCN)C(=O)N[C@H](CCCN)C(=O)N[C@@H](CC(C)C)C(=O)OCc2ccccc2)ccc2ccccc12.Cl.Cl | 62.5 | 1.95 | 62.5 | 15.6 | 31.3 |  |  |  |  |  |  |  | 
3 | CNC(=N)NCCC[C@@H](NC(=O)[C@@H](CCCCN)NC(=O)COc1ccc2ccccc2c1-c1c(OCCC(C)C)ccc2ccccc12)C(=O)N[C@@H](CC(C)C)C(=O)OCc1ccccc1.Cl.Cl | 25 | 3.13 | 25 | 25 | 25 | 3.13 |  |  |  |  |  |  | 
4 | CC(C)CCOc1ccc2ccccc2c1-c1c(OCC(=O)N[C@H](CCCCN)C(=O)N[C@H](CCCCN)C(=O)N[C@@H](CC(C)C)C(=O)OCc2ccccc2)ccc2ccccc12.Cl.Cl | 62.5 | 1.95 | 62.5 | 26.1 | 31.3 | 1.95 |  |  |  |  |  |  | 
5 | CC(C)CCOc1ccc2ccccc2c1-c1c(OCC(=O)N[C@H](CCCCN)C(=O)N[C@H](CCCNC(=N)N)C(=O)N[C@H](CC(C)C)C(=O)OCc2ccccc2)ccc2ccccc12.Cl.Cl | 31.3 | 3.9 | 31.3 | 15.6 | 15.6 |  |  |  |  |  |  |  | 
6 | C=CCOc1ccc2ccccc2c1-c1c(OCC(=O)N[C@H](CCCCN)C(=O)N[C@H](CCCNC(=N)N)C(=O)N[C@@H](CC=C)C(=O)OCc2cccc3ccccc23)ccc2ccccc12.Cl.Cl | > 125 | 15.6 | > 125 | 125 | 125 |  |  |  |  |  |  |  | 
7 | C=CC[C@H](NC(=O)[C@@H](CCCNC(=N)N)NC(=O)[C@@H](CCCCN)NC(=O)COc1ccc2ccccc2c1-c1c(OCCC(C)C)ccc2ccccc12)C(=O)OCc1ccccc1.Cl.Cl | 31.3 | 3.9 | 31.3 | 15.6 | 15.6 |  |  |  |  |  |  |  | 
8 | CC(C)CCOc1ccc2ccccc2c1-c1c(OCC(=O)N[C@H](CCCNC(=N)N)C(=O)N[C@H](CCCNC(=N)N)C(=O)N[C@@H](CC(C)C)C(=O)OCc2ccccc2)ccc2ccccc12.Cl.Cl | 31.3 | 1.95 | 62.5 | 15.6 | 31.3 | 19.5 |  |  |  |  |  |  | 
9 | C=CCOc1ccc2ccccc2c1-c1c(OCC(=O)NCC(=O)NCC(=O)N[C@@H](CC=C)C(=O)OCc2ccccc2)ccc2ccccc12 | 31.3 (≈ 45.6 µM) | 3.9 (≈ 5.69 µM) | 62.5 (≈ 91.1 µM) | 15.6 (≈ 22.7 µM) | 31.3 (≈ 45.6 µM) | 3.9 (≈ 5.69 µM) |  |  |  |  |  |  | 
10 | C=CCOc1ccc2ccccc2c1-c1c(OCC(=O)N[C@H](CCCNC(=N)N)C(=O)OCc2ccccc2)ccc2ccccc12.Cl | 62.5 | 3.3 | 62.5 | 62.5 | 62.5 |  |  |  |  |  |  |  | 
11 | C=CCOc1ccc2ccccc2c1-c1c(OCCCC(=O)N[C@H](CCCNC(=N)N)C(=O)OCc2ccccc2)ccc2ccccc12.Cl | 125 | 3.9 | 62.5 | 62.5 | 62.5 |  |  |  |  |  |  |  | 
12 | CC(C)CCOC(=O)[C@H](CC(C)C)NC(=O)[C@@H](CCCNC(=N)N)NC(=O)[C@@H](CCCCN)NC(=O)COc1ccc2ccccc2c1-c1c(OCCC(C)C)ccc2ccccc12.Cl.Cl |  |  |  |  |  |  | 4 |  |  |  |  |  | 
13 | CC(C)CCOc1ccc2ccccc2c1-c1c(OCC(=O)N[C@H](CCCCN)C(=O)N[C@H](CCCNC(=N)N)C(=O)N[C@@H](CC(C)C)c2ncc(Cc3ccccc3)o2)ccc2ccccc12.Cl.Cl |  |  |  |  |  |  | 4 |  |  |  |  |  | 
14 | C=CCOc1ccc2ccccc2c1-c1c(OCC(=O)N[C@H](CCCCN)C(=O)N[C@H](CCCNC(=N)N)C(=O)N[C@@H](Cc2ccccc2)C(=O)OC)ccc2ccccc12.Cl.Cl (stereo in doubt; 81) | 125 | 3.9 | 125 | 125 | 125 |  |  |  |  |  |  |  | 
15 | C=CCOc1ccc2ccccc2c1-c1c(OCC(=O)N[C@H](CCCCN)C(=O)N[C@H](CCCNC(=N)N)C(=O)N[C@@H](Cc2ccccc2)C(=O)OC)ccc2ccccc12.Cl.Cl (stereo in doubt; 82) |  |  |  |  |  |  |  | 125 | 7.8 | 125 | 125 | 125 | 
16 | CN[C@H](CC(C)C)C(=O)N[C@H]1C(=O)N[C@@H](CC(N)=O)C(=O)N[C@H]2C(=O)N[C@H]3C(=O)N[C@H](C(=O)N[C@H](C(=O)O)c4cc(O)cc(O)c4-c4cc3ccc4O)[C@H](O)c3ccc(c(Cl)c3)Oc3cc2cc(c3O[C@@H]2O[C@H](CO)[C@@H](O)[C@H](O)[C@H]2O[C@H]2C[C@](C)(N)[C@H](O)[C@H](C)O2)Oc2ccc(cc2Cl)[C@H]1O [VANCOMYCIN] | 3.13 (≈ 2.16 µM) | 1.56 (≈ 1.08 µM) | 1.56 (≈ 1.08 µM) | > 25 | > 25 | 3.13 (≈ 2.16 µM) |  |  |  |  |  |  | 6 (≈ 4.14 µM)
